Results: PubChem BioAssay
Results filed as inconclusive are left out.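 How the source made its calls, unless noted: active means RAM network inhibition above 8.4% in each of two replicates, 3 SD over the compound average; inconclusive means above 8.4% inhibition in only one replicate; inactive means 8.4% inhibition or less in each replicate.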

Columns and labels:
[1] = OD615 S. cerevisiae growth inhibition, permissive medium, pilot counter-assay, permissive growth control for S. cerevisiae lifespan shortening project (AID 705;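 active means growth inhibition above 25% in both replicates, a cutoff set 3 SD above the mean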); details: OD615, 24 h, at 10 µM, hits give high values
How it was run: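 Material: engineered DeaD yeast; Compound: one dose 10 µM, DMSO 0.25% final; Detection: absorbance (optical density) at 615 nm; Buffer or medium: permissive raffinose/galactose medium; Timing: 24 h exposure, 30 °C.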

[2] = Restrictive medium S. cerevisiae growth inhibition, OD615, pilot screen of yeast lifespan reduction project, restrictive growth control (AID 706;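 active means growth inhibition above a set limit, 3 SD over mean compound inhibition, in both replicates, cut at about 43% in these data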;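 further: modified DeaD lifespan yeast strain shifted to restrictive glucose medium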); details: OD615, 48 h, at 10 µM, hits give high values
How it was run: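 Buffer or medium: restrictive glucose medium (CSMM-D); test system: modified S. cerevisiae; doses: single dose of 10 µM compound final, 0.25% DMSO; schedule: 48 h compound exposure at 30 °C; detection: absorbance (optical density) measured at 615 nm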

[3] = viability gain of MRP-1-high H69AR cells under doxorubicin, pilot screen, MRP-1 activator project, CellTiter-Glo, duplicate (AID 807;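 active means viability increase at or above a cutoff of the median across tested compounds plus 3 SD, cut at about 8.5% in these data, passing the limit was not always enough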;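 further: compound pretreatment 18-22 h then 72 h combined with doxorubicin; 0% = doxorubicin alone and 100% = vehicle without doxorubicin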); details: H69AR viability with doxorubicin, CellTiter-Glo luminescence; at 10 µM; hits give high values
[4] = growth suppression of PTEN-deleted HCT116, pilot screen, cell-based, HCT116 clonal line, CellTiter-Glo (AID 824;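 active means viability at or below 27.92% in each of two runs, the all-compound median minus 4 SD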;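 further: 0% = 20 µM Hyamine control and 100% = vehicle cell control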); details: 60 h, at 10 µM, hits give low values
[5] = inhibitors of the yeast RAM network, pilot screen, dse1pr::URA3 reporter, 5-FOA selection (AID 869;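 active means inhibition over a set limit, the all-compound mean plus 3 SD, in both replicate runs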;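 further: 0% = DMSO wells with no growth and 100% = 10 µM 1-NA-PP1 with full growth; RAM network block rescues cells from 5-FOA so hits raise OD615 growth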); details: S. cerevisiae dse1pr::URA3 5-FOA growth, OD615, 2 d; at 10 µM; hits give high values; strain carries analog-sensitive mutant Cbk1 kinase
[6] = RAM signaling pathway blockade in yeast – S. cerevisiae, Pdr1DBD-CYC8 efflux-inhibited sensitized strain, primary screen (AID 1298);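 further: 0% = DMSO untreated cells without growth and 100% = 10 µM 1-NA-PP1 full growth; higher means more yeast growth rescued from 5-FOA killing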; details: S. cerevisiae cbk1-as DSE1-URA3 strain, 5-FOA growth OD615, 2 d; at 50 µM; hits give high values

COCCNC(=O)c1ccc2c(=O)n(CCOC)c(=O)[nH]c2c1
inactive: growth inhibition [1] -8.7% | growth inhibition [2] -15.7% | viability increase [3] -3.33% | viability [4] 91.3% | inhibition [5] 0.805% | RAM network inhibition [6] 0.78%

CS(=O)(=O)N(CC(=O)NCc1ccncc1)c1cc(Cl)cc(Cl)c1
inactive: growth inhibition [1] -7.62% | growth inhibition [2] -10.8% | viability increase [3] -2.29% | viability [4] 105% | inhibition [5] 1.33% | RAM network inhibition [6] 0.15%

COC(=O)c1ccc2[nH]c(C)c(CN3CCCC3)c(=O)c2c1
inactive: growth inhibition [1] -4.34% | growth inhibition [2] 1.2% | viability increase [3] -2.3% | viability [4] 95.3% | inhibition [5] 0.415% | RAM network inhibition [6] 1.59%

Cc1cc(C(=O)N2CCN(c3ccccn3)CC2)c(C)o1
inactive: growth inhibition [1] 9.65% | growth inhibition [2] -7.73% | viability increase [3] -5.92% | viability [4] 96.3% | inhibition [5] 0.945% | RAM network inhibition [6] 4.2%

Brc1ccc2ncnc(NCc3ccco3)c2c1
inactive: growth inhibition [1] 2.37% | growth inhibition [2] 13% | viability increase [3] -7.68% | viability [4] 35.5% | inhibition [5] 1.71% | RAM network inhibition [6] 4.76%

CCn1nc(C(=O)NC2=NCCS2)c2ccccc2c1=O
inactive: growth inhibition [1] 9.05% | growth inhibition [2] -1.14% | viability increase [3] -2.76% | viability [4] 104% | inhibition [5] 1.19% | RAM network inhibition [6] 3.32%

O=C(CCCOc1ccccc1)N1CCCc2ccccc21
inactive: growth inhibition [1] -0.835% | growth inhibition [2] -2.99% | viability increase [3] -2.01% | viability [4] 92.2% | inhibition [5] 0.825% | RAM network inhibition [6] 2.37%

COc1cc(NC(=O)C2CC2)c(C(=O)O)cc1OC
inactive: growth inhibition [1] -3.4% | growth inhibition [2] 7.62% | viability increase [3] -2.58% | viability [4] 100% | inhibition [5] 1.68% | RAM network inhibition [6] -0.36%

COc1cc(C2CC(=O)C=C(O)C2)cc(OC)c1OC (stereo not given)
inactive: growth inhibition [1] -7.01% | growth inhibition [2] -6.56% | viability increase [3] 0.41% | viability [4] 99% | inhibition [5] 0.785% | RAM network inhibition [6] 5.78%

CCn1c(C)c2c(C)nnc(C)c2c1C
inactive: growth inhibition [1] -7.03% | growth inhibition [2] -3.61% | viability increase [3] -3.11% | viability [4] 91.5% | inhibition [5] 1.05% | RAM network inhibition [6] -0.52%

COc1ccc(OC)c2c(C)cc(N3CCCN(C)CC3)nc12
inactive: growth inhibition [1] 3.26% | growth inhibition [2] -3.9% | viability increase [3] -4.81% | viability [4] 85.9% | inhibition [5] 0.015% | RAM network inhibition [6] 0%

COc1ccc(Oc2ccc(S(=O)(=O)N3CCCCC3)cc2S(=O)(=O)N2CCCCC2)cc1
inactive: growth inhibition [1] -4.96% | growth inhibition [2] -0.32% | viability increase [3] -3.43% | viability [4] 87.1% | inhibition [5] 1.56% | RAM network inhibition [6] 3.99%

Cc1cc2ccccc2c(=O)n1CC(=O)NCC(=O)N(C)Cc1ccccc1
inactive: growth inhibition [1] -10.2% | growth inhibition [2] -4.71% | viability increase [3] -0.97% | viability [4] 98.6% | inhibition [5] 0.475% | RAM network inhibition [6] 5.32%

COc1cc(NS(=O)(=O)c2ccc(NC(=O)COc3ccc(C)cc3)cc2)nc(OC)n1
inactive: growth inhibition [1] -14.3% | growth inhibition [2] -7.79% | viability increase [3] -1.12% | viability [4] 102% | inhibition [5] 1.73% | RAM network inhibition [6] 3.5%

CCn1cc(S(=O)(=O)CC(=O)NC2CCCCC2)c2ccccc21
inactive: growth inhibition [1] -9.89% | growth inhibition [2] -0.52% | viability increase [3] -1.1% | viability [4] 97.4% | inhibition [5] 1.71% | RAM network inhibition [6] 2.87%

c1csc(CNc2ncnc3sccc23)c1
inactive: growth inhibition [1] 3.62% | growth inhibition [2] -3.59% | viability increase [3] -2% | viability [4] 62.7% | inhibition [5] 2.05% | RAM network inhibition [6] 4.4%

Cc1ccc(Cl)cc1N(CC(=O)N1CCCCCC1)S(C)(=O)=O
inactive: growth inhibition [1] -9.3% | growth inhibition [2] 10.7% | viability increase [3] -3.63% | viability [4] 93.4% | inhibition [5] 0.635% | RAM network inhibition [6] 1.37%

CCC1CCCCN1C(=O)Cn1c(=O)oc2ccccc21 (stereo not given)
inactive: growth inhibition [1] -8.32% | growth inhibition [2] -4.71% | viability increase [3] -2.07% | viability [4] 101% | inhibition [5] 1.96% | RAM network inhibition [6] 4.3%

COc1ccccc1CNC(=O)CCS(=O)(=O)c1cccs1
inactive: growth inhibition [1] -15.9% | growth inhibition [2] -3.45% | viability increase [3] -3.06% | viability [4] 103% | inhibition [5] 1.43% | RAM network inhibition [6] 0.82%

COc1ccc(Oc2coc3c(CN(C)C)c(O)ccc3c2=O)cc1
inactive: growth inhibition [1] -5.32% | growth inhibition [2] -12.9% | viability increase [3] -7.46% | viability [4] 95.3% | inhibition [5] 0.075% | RAM network inhibition [6] -0.21%

COc1ccc(N2C(=O)CCC(C(=O)N3CCCCCC3)C2c2ccc(OC)c(OC)c2)cc1 (stereo not given)
inactive: growth inhibition [1] -2.31% | growth inhibition [2] 12.9% | viability increase [3] -1.38% | viability [4] 99% | inhibition [5] 0.735% | RAM network inhibition [6] 4.47%

Cc1c(C)[n+](=O)c(-c2ccc(F)cc2)c(C)n1[O-]
inactive: growth inhibition [1] -1.22% | growth inhibition [2] 3.79% | viability increase [3] -3.29% | viability [4] 98.3% | inhibition [5] 0.535% | RAM network inhibition [6] 4.01%

CCS(=O)(=O)N1CCN(C(=O)c2cccs2)CC1
inactive: growth inhibition [1] -9.68% | growth inhibition [2] -12.3% | viability increase [3] -1.23% | viability [4] 100% | inhibition [5] 3.8% | RAM network inhibition [6] -0.05%

COC(=O)C1=C(C)N(c2ccc(F)cc2)C(=O)C1
inactive: growth inhibition [1] -6.78% | growth inhibition [2] -12.3% | viability increase [3] -2.11% | viability [4] 93.6% | inhibition [5] 1.19% | RAM network inhibition [6] -0.26%

COC(=O)C(C)Sc1nnc(-c2ccncc2)o1 (stereo not given)
inactive: growth inhibition [1] -6.28% | growth inhibition [2] -8.81% | viability increase [3] -0.71% | viability [4] 99.4% | inhibition [5] 1.64% | RAM network inhibition [6] 0.1%

CCOC(=O)c1cc2c(=O)n3ccccc3nc2n(CCOC)c1=NC(=O)c1ccncc1
inactive: growth inhibition [1] -1.34% | growth inhibition [2] -11.8% | viability increase [3] -5.7% | viability [4] 99.6% | inhibition [5] 0.96% | RAM network inhibition [6] 5.99%

Cc1cc(C(=O)NC(C)c2ccncc2)no1 (stereo not given)
inactive: growth inhibition [1] -12.9% | growth inhibition [2] 8.19% | viability increase [3] -2.15% | viability [4] 90.3% | inhibition [5] 1.55% | RAM network inhibition [6] 0.72%

COc1ccc(N2CCN(CCNC(=O)CCNS(=O)(=O)c3cccs3)CC2)cc1
inactive: growth inhibition [1] -5.45% | growth inhibition [2] -5.3% | viability increase [3] -0.82% | viability [4] 96.3% | inhibition [5] 1.71% | RAM network inhibition [6] 2.25%

CS(=O)(=O)N(CC(=O)N1CCCCCC1)c1cccc(Br)c1
inactive: growth inhibition [1] -9.19% | growth inhibition [2] -11.5% | viability increase [3] -2.75% | viability [4] 94.5% | inhibition [5] 1.21% | RAM network inhibition [6] 1.44%

COc1ccc(NC(=O)c2oc3ccccc3c2C)c(OC)c1
inactive: growth inhibition [1] -7.12% | growth inhibition [2] -1.27% | viability increase [3] -3.83% | viability [4] 96.1% | inhibition [5] 0.97% | RAM network inhibition [6] 7.99%

Cc1nc2nc(SCC(=O)N3CCOCC3)nn2c(C)c1Cc1ccccc1
inactive: growth inhibition [1] -0.01% | growth inhibition [2] 1.59% | viability increase [3] -3.4% | viability [4] 95.5% | inhibition [5] 1.7% | RAM network inhibition [6] 0.77%

O=C(CN(C1CCCCC1)S(=O)(=O)c1ccccc1)N1CCCC1
inactive: growth inhibition [1] -9.43% | growth inhibition [2] -3.8% | viability increase [3] -2.08% | viability [4] 100% | inhibition [5] 0.885% | RAM network inhibition [6] 2.77%

O=C(CN1CCCCC1)Nc1ccc(F)c(Cl)c1
inactive: growth inhibition [1] 5.67% | growth inhibition [2] 4.63% | viability increase [3] -2.13% | viability [4] 98.4% | inhibition [5] 1.7% | RAM network inhibition [6] -0.11%

O/N=C1\CCCc2oc3c(c21)CCCC3
inactive: growth inhibition [1] -7.12% | growth inhibition [2] -2.73% | viability increase [3] -1.84% | viability [4] 97.5% | inhibition [5] 2.48% | RAM network inhibition [6] 1.89%

Cc1nnc(NC(=O)CSc2nccn2-c2cccc(C)c2C)s1
inactive: growth inhibition [1] -7.29% | growth inhibition [2] 11.5% | viability increase [3] -5.19% | viability [4] 30.1% | inhibition [5] 0.035% | RAM network inhibition [6] 4.71%

CN(C)c1ccc(C(=O)Nc2ccc(S(=O)(=O)NC3=NCCCCC3)cc2)cc1
inactive: growth inhibition [1] -6.28% | growth inhibition [2] -8.65% | viability increase [3] -3.44% | viability [4] 99.4% | inhibition [5] 1.61% | RAM network inhibition [6] 3.12%

Cc1c(-c2ccco2)[n+](=O)c2c(n1[O-])CCCCC2
inactive: growth inhibition [1] -4.97% | growth inhibition [2] -4.29% | viability increase [3] -1.32% | viability [4] 105% | inhibition [5] 1.32% | RAM network inhibition [6] 8.4%

O=S(=O)(NCCc1csc(-c2cccnc2)n1)c1ccc2c(c1)OCCO2
inactive: growth inhibition [1] -5.61% | growth inhibition [2] 8.38% | viability increase [3] -0.72% | viability [4] 95.5% | inhibition [5] 1.71% | RAM network inhibition [6] -0.63%

O=C(C1CC1)N1CCc2cc(Br)cc(S(=O)(=O)N3CCCCCC3)c21
inactive: growth inhibition [1] -4% | growth inhibition [2] -6.99% | viability increase [3] -3.17% | viability [4] 82.1% | inhibition [5] 1.66% | RAM network inhibition [6] 5.99%

c1ccc(-c2noc(-c3cccnc3)n2)cc1
inactive: growth inhibition [1] 5.9% | growth inhibition [2] 2.4% | viability increase [3] -3.8% | viability [4] 95.2% | inhibition [5] -0.04% | RAM network inhibition [6] 3.95%
